Screens from PubChem BioAssay.
Shown are actives, neighbours in structure and some others; about 3.1% of the full set was active somewhere.
OX1R antag-1 = OX1R (HCRTR1) antagonists, primary screen, fluorescence, CHO/OX1R cells, Fluo-8 calcium, orexin A; Fluo-8 calcium fluorescence; Orexin/Hypocretin receptor type 1 (Homo sapiens), O43613; inhibition, % at 5 µM; AID 434989, 2010; 330,000 tested, 0.43% active;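 active = inhibition above its plate's threshold, mean inhibition of all tested compounds on the plate plus 3 SD, cut at about 37% in these data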
Target sequence (O43613 whole entry, looked up): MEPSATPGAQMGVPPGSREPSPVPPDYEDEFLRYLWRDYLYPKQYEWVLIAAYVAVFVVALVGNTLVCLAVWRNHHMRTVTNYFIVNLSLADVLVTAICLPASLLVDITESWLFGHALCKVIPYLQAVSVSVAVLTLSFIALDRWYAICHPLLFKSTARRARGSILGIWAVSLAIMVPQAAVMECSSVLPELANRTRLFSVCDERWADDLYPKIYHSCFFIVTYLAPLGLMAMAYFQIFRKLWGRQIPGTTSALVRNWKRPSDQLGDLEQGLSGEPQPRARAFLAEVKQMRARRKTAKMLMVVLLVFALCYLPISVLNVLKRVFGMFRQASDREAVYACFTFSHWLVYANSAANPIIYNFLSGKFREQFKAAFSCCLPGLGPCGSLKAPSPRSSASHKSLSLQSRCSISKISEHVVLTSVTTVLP
OX1R antag-2 = antagonists of human orexin 1 receptor (OX1R); 330,000 tested, 1.8% active; Orexin/Hypocretin receptor type 1 (Homo sapiens), O43613; inhibition, % at 6.6 µM; AID 485270, 2010; OX1R-expressing cells, FRET antagonist read-out; in the data active = inhibition mostly above about 38%, no sharp cut-off; inactive = mostly below about 40%
GalR3 antag = GalR3 antagonists in HEK293 cells, primary screen, cell-based, fluorescence readout; Galanin receptor type 3 (Homo sapiens), O60755; HEK293 GalR3-CNG cAMP membrane potential fluorescence; galR3 body fused to GalR1 C-terminus; inhibition, % at 3 µM; 360,000 tested, 0.44% active; AID 651719, 2012;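 active = inhibition above the screen-wide average plus 3 SD, cut at about 13% in these data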;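 note: forskolin and galanin both at EC90 stimulate the cells; cAMP rise reported by CNG channel membrane potential dye signal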
CHO parental Ca = ATP-evoked calcium signal inhibitors, parental CHO, primary screen, counter-screen for OX1R antagonist project, cell-based, fluorescence, Fluo-8 calcium dye. parental CHO-K1, ATP-induced calcium, Fluo-8 fluorescence. inhibition, % at 5.6 µM. 330,000 tested, 0.63% active;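 active = inhibition above that plate's mean sample inhibition plus 3 SD, cut at about 26% in these data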
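Material: parental CHO cells / Compound: single nominal dose of 5.6 µM per compound / Signal: Fluo-8 fluorescence / Replicates: singlicate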
GPR7 antagonist = GPR7 receptor antagonists, primary screen, cell-based, fluorescence, single concentration. Neuropeptides B/W receptor type 1 (Homo sapiens), P48145. GPR7-expressing cells, fluorescence antagonist assay. inhibition, % at 4.4 µM. 290,000 tested, 1.1% active; in the data active = inhibition above about 16%, passing the limit was not always enough;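 note: cells stimulated with the agonist NPW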
Numbers stand for hits.

Screening Cc1cc(/C=C2\C(=N)N3N=CSC3=NC2=O)c(C)n1Cc1ccccc1 returned OX1R antag-1 inactive, OX1R antag-2 inactive, GalR3 antag inactive, CHO parental Ca inactive and GPR7 antagonist inactive.
Screening COC(=O)[C@]12CCCCC=C1N(CCc1ccc(OC)c(OC)c1)C(=O)[C@H](CC(=O)NCCC(C)C)C2 returned GalR3 antag inactive.
Screening COc1cc(C(=O)NCc2nnc(SCC(=O)N3CCCCCC3)o2)cc(OC)c1OC returned OX1R antag-1 inactive, OX1R antag-2 inactive, GalR3 antag inactive, CHO parental Ca inactive and GPR7 antagonist inactive.
Screening Cc1ccc2c(c1)COc1c3ccc(C(=O)NCCO)cc3nn1-2 returned OX1R antag-1 inactive, OX1R antag-2 61, GalR3 antag inactive and CHO parental Ca inactive.
`CCOC(=O)COc1ccccc1/C=C\[N+](=O)[O-]` gave OX1R antag-1 inactive, OX1R antag-2 inactive, CHO parental Ca inactive and GPR7 antagonist inactive.
For CCOc1cc(/C=N/NC(=O)CCn2nnc3ccccc32)ccc1O the results were OX1R antag-1 inactive, OX1R antag-2 46, GalR3 antag inactive, CHO parental Ca inactive and GPR7 antagonist inactive.
For O=C1Nc2ccc(Br)cc2/C1=C/C1CC=CCC1 (stereo not given) the results were OX1R antag-1 inactive, OX1R antag-2 inactive, GalR3 antag inactive, CHO parental Ca 32.7 and GPR7 antagonist inactive.
CCc1c(-c2ccccc2F)ncn1CCc1ccccc1OC was read as GalR3 antag inactive.
c1ccc2[nH]c3cc4ncnc4cc3nc2c1 was read as OX1R antag-1 inactive, OX1R antag-2 70, GalR3 antag inactive, CHO parental Ca inactive and GPR7 antagonist inactive.
Screening COC(=O)[C@]12C[C@H](CC(=O)NCc3ccc(OC)c(OC)c3)C(=O)N(CCC3=CCCCC3)C1=C[C@H](COCc1ccccc1)O[C@@H]2C returned GalR3 antag inactive.
O=C(CCN1C(=O)c2cccc3cccc(c23)C1=O)NCc1cccnc1 was read as OX1R antag-1 inactive, OX1R antag-2 47, GalR3 antag inactive, CHO parental Ca inactive and GPR7 antagonist inactive.
For N#Cc1nc(Cc2ccccc2)oc1NCc1ccccc1 the results were OX1R antag-1 inactive, OX1R antag-2 inactive, GalR3 antag inactive, CHO parental Ca inactive and GPR7 antagonist inactive.
Screening CCCN(CC1CCCO1)C(=O)CCc1nnc(CCc2ccc(OC)cc2)o1 (stereo not given) returned OX1R antag-1 inactive, OX1R antag-2 inactive, GalR3 antag inactive, CHO parental Ca inactive and GPR7 antagonist inactive.
For O=C(NCCN1C(=O)S/C(=C/c2cccnc2)C1=O)C1CC(=O)N(Cc2ccccc2)C1 (stereo not given) the results were OX1R antag-1 inactive, OX1R antag-2 53, GalR3 antag inactive, CHO parental Ca inactive and GPR7 antagonist inactive.
For CCN(CC)CCNC(=O)c1ccc2c(c1NCCO)C(=O)c1ccccc1C2=O the results were OX1R antag-1 inactive, OX1R antag-2 88.6, GalR3 antag inactive, CHO parental Ca inactive and GPR7 antagonist inactive.
For COC(=O)[C@]12C[C@H](CC(=O)NCC34CC5CC(CC(C5)C3)C4)C(=O)N(Cc3ccc4c(c3)OCO4)C1=C[C@H](COCc1ccccc1)O[C@@H]2C the results were GalR3 antag inactive.
Screening O=C(/C=C/c1ccc([N+](=O)[O-])cc1)NCc1ccccn1 returned OX1R antag-1 inactive, OX1R antag-2 75, GalR3 antag inactive, CHO parental Ca inactive and GPR7 antagonist inactive.
For O=C(NCC1CCCO1)c1ccc([N+](=O)[O-])s1 (stereo not given) the results were OX1R antag-1 inactive, OX1R antag-2 70.0, GalR3 antag inactive, CHO parental Ca inactive and GPR7 antagonist inactive.
Cc1cccc(OCC(=O)NC(C)C(=O)N/N=C/c2c(OCc3ccccc3)ccc3ccccc23)c1 (stereo not given) was read as OX1R antag-1 inactive, OX1R antag-2 43.2, CHO parental Ca inactive and GPR7 antagonist inactive.
For Nc1[nH]c(C(=O)c2ccccc2)c(-c2cccc3ccccc23)c1C(=O)NCc1ccc(Cl)cc1Cl the results were GalR3 antag inactive.
For COC(=O)[C@]12C[C@H](CC(=O)N3CCOCC3)C(=O)N(Cc3ccccc3)C1=C[C@H](C1CCCC1)O[C@@H]2C the results were GalR3 antag inactive.
`O=C(NCc1ccccc1)[C@@H]1CCCN1C(=O)[C@H]1CCCN1C(=O)c1cccc(F)c1` gave GalR3 antag inactive.
`CC(C)C(=O)Nc1ccc(-c2csc(-c3ccccc3)n2)cc1` gave OX1R antag-1 inactive, OX1R antag-2 inactive, GalR3 antag inactive, CHO parental Ca 41 and GPR7 antagonist inactive.
Screening N#Cc1ccc(NC(=O)CNc2cc(S(=O)(=O)N3CCOCC3)ccc2NCC2CCCO2)cc1 (stereo not given) returned OX1R antag-1 inactive, OX1R antag-2 inactive, GalR3 antag inactive, CHO parental Ca 39 and GPR7 antagonist inactive.
Screening Cc1cc(N2CCN(CC(C)(C)O)C[C@H]2C)ccc1N1CCN(Cc2ccccc2)[C@H](C)C1 returned GalR3 antag inactive.
For O=C(CSc1nnc2scc(-c3ccccc3)n12)Nc1nsc(-c2ccccc2)n1 the results were OX1R antag-1 inactive, OX1R antag-2 73, CHO parental Ca inactive and GPR7 antagonist inactive.
Screening CCc1nc2ccc(C(=O)Nc3ccc4c(c3)OCO4)cc2nc1CC returned OX1R antag-1 inactive, OX1R antag-2 35, GalR3 antag inactive, CHO parental Ca inactive and GPR7 antagonist inactive.
For C=C(C(=O)Nc1ccccc1)c1ccc(C)cc1 the results were OX1R antag-1 inactive, OX1R antag-2 inactive, GalR3 antag inactive and CHO parental Ca inactive.
For CCN(CC)C1CCN(C(=O)c2ccc3nc(Cc4ccc(OC)cc4)oc3c2)C1 (stereo not given) the results were GalR3 antag inactive and GPR7 antagonist inactive.
CC(=O)Nc1ccc(NC(=O)CSc2nnc(NC(=O)c3ccccc3F)s2)cc1 was read as GalR3 antag inactive.
`CC(C)(C)C(=O)NC(=S)NNC(=O)c1ccc(-c2ccccc2)cc1` gave OX1R antag-1 103, OX1R antag-2 inactive, CHO parental Ca 100 and GPR7 antagonist 103.
`COc1ccc(N2C(=O)c3n[nH]c(C(C)C)c3C2c2ccccc2)cc1` (stereo not given) gave GalR3 antag inactive.
`O=C(CN1C(=O)C(c2ccc(F)cc2)=NC12CCCC2)Nc1ccc(F)cc1` gave OX1R antag-1 inactive, OX1R antag-2 inactive, CHO parental Ca 27 and GPR7 antagonist inactive.
Screening Cc1cc(C(=O)COC(=O)Cc2ccc(Br)cc2)c(C)n1C returned OX1R antag-1 inactive, OX1R antag-2 inactive, GalR3 antag inactive and CHO parental Ca inactive.
For Cc1ccccc1CN1CCN(C(=O)[C@H]2O[C@@H](n3cnc(C(N)=O)n3)[C@H](O)[C@@H]2O)CC1 the results were GalR3 antag inactive.
